# Rows were chosen to be rich in hits. Some 3.8% of all compounds tested hit in one or more screens of this group.
# KCNK9 block = human KCNK9 channel inhibition; Q9NPC2; HEK293 KCNK9, FluxOR thallium flux fluorescence; active compounds read low; B-score at 10 µM; actives 1.2% (n = 310,000); AID 488922;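 active = ratio B-score over 3 SD below the library mean, with starting fluorescence within 5 SD of its mean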;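 note: negative B-score means less thallium flux so channel inhibition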
# KCNK3 inh = human KCNK3 channel inhibition, primary screen | O14649 | CHO-KCNK3 thallium flux, FluxOR fluorescence; active compounds read low | B-score at 10 µM | actives 0.84% (n = 340,000) | AID 602410;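 active = B-score under library mean minus 4 SD, starting fluorescence ratio at most library mean plus 5 SD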;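 note: more negative B-score means stronger inhibition of thallium flux through KCNK3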
# KCNQ1 inh = human KCNQ1 channel inhibition. CHO-K1 KCNQ1, FluxOR thallium flux fluorescence; active compounds read high. actives 1.3% (n = 310,000). B-score at 10 µM;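 active = compounds whose thallium flux B-score, printed positive for inhibition, exceeds three library SD while starting fluorescence stays within three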;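 note: channel opened by potassium depolarization with thallium stimulus after 20 min compound exposure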
# Target sequence (P51787 whole entry, looked up): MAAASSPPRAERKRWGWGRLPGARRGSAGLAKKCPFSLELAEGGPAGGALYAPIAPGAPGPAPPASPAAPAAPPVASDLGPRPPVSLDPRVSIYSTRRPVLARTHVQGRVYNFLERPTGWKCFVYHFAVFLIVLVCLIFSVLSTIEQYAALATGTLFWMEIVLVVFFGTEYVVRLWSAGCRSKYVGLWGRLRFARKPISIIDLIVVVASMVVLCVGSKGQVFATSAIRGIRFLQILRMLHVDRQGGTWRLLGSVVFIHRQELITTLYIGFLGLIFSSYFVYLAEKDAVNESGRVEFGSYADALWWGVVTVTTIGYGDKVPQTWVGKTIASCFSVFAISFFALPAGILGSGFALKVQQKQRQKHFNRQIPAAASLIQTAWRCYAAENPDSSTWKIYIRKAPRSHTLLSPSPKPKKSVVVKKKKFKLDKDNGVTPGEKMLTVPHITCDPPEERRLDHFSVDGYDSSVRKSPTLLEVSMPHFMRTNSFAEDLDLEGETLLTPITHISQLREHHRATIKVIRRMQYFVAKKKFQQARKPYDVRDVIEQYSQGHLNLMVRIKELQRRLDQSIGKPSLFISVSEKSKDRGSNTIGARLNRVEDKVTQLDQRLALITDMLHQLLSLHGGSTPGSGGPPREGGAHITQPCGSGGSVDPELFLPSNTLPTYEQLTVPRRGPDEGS
# KCNQ1 act = human KCNQ1 channel potentiation or activation | B-score at 10 µM | AID 2648 | actives 0.35% (n = 310,000) | CHO-K1 KCNQ1, thallium flux FluxOR fluorescence; active compounds read high | P51787;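 active = fluorescence ratio B-score, a plate-corrected score, at least three library SD, with initial intensity B-score within 5 SD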
#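 Assay system: stable KCNQ1 CHO-K1 line; medium: assay buffer, equal DMSO in all wells; timing: 90 min dye loading and 20 min compound exposure, both at room temperature; technique: kinetic FluxOR thallium fluorescence, 10-s 1-Hz baseline, 110-s post-stimulus read; read-out basis: B score of baseline-normalized fluorescence ratio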
# Kir21 block = inhibitors of mouse Kir2.1 inward-rectifier potassium channel. P35561. HEK293-Kir2.1, FluxOR thallium flux fluorescence; active compounds read low. B-score at 10 µM. actives 0.85% (n = 310,000). AID 1672;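 active = fluorescence ratio B-score at or below minus 3 SD of library scores, with starting-brightness B-score within 2 SD, cut at about -4.2 in these data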;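 note: channel flux triggered by added potassium and thallium sulfate stimulus; B-score of peak minus minimum fluorescence over baseline after thallium stimulus; more negative B-score means stronger Kir2.1 block with less thallium influx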
# hERG protect = hERG (human) protection from proarrhythmic block; Q12809; CHO-hERG, FluxOR thallium flux, dofetilide IC70 present; activation (rescue from dofetilide block), less the hit threshold, % at 10 µM; actives 0.51% (n = 310,000); AID 1511;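 active = activation above the mean of controls blocked by dofetilide plus 5 SD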;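 note: thallium influx through hERG after potassium depolarization seen as dye fluorescence rise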
# KCNQ1 block val = confirmation of human KCNQ1 potassium channel inhibitors | shares compounds with KCNQ1 inh | KCNQ1 cell line, FluxOR thallium flux fluorescence | inhibition, % at 10 µM | actives 93% (n = 1,600) | AID 588353;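 active = primary screen active, with duplicate mean exceeding buffer control mean plus 3 SD of buffer wells, cut at about 28% in these data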;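 note: 0% = buffer control ratio and 100% = XE991 inhibitor control ratio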
# CHO KCNQ1 ctr = KCNQ1 inhibitor counter-screen hit in parental CHO cells | shares compounds with KCNQ1 inh | parental CHO-K1, FluxOR thallium flux fluorescence ratio; active compounds read low; zero means no signal rise above baseline | fluorescence ratio (Tl flux) at 10 µM | actives 21% (n = 1,600);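 active = mean of duplicate thallium-flux fluorescence ratios in parental host cells more than 5 SD below the buffer control mean, cut at about 0.38 in these data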;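 note: ratio is peak minus minimum fluorescence divided by baseline fluorescence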
# KCNQ1 APC inh = confirmation of human KCNQ1 potassium channel inhibitors by electrophysiology | KCNQ1-CHO cells, automated patch clamp current | shares compounds with KCNQ1 inh | calls only at 10 µM | actives 20% (n = 490) | AID 624120;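 active = KCNQ1 current drop exceeding 3 SD of negative control wells, seen in both duplicate runs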;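 note: steady state current during a 2 s step from -80 to +40 mV; negative values mean current inhibition and positive values mean potentiation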
# KCNQ2 spec = KCNQ1 inhibitor that also blocks rat KCNQ2 channel. inhibition, % at 10 µM. actives 71% (n = 1,600). shares compounds with KCNQ1 inh. AID 651746. KCNQ2 cells, FluxOR thallium flux fluorescence;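 active = mean percent inhibition of the KCNQ2 thallium signal more than 5 SD above the buffer-only control wells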;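 note: KCNQ2 expressed in CHO cells; 0% = buffer control wells and 100% = XE-991 inhibitor control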
# KCNQ1-KCNE1 inh = selectivity of KCNQ1 inhibitors: inhibition of human KCNQ1/KCNE1 channel; shares compounds with KCNQ1 inh; KCNQ1/KCNE1 cells, FluxOR thallium flux fluorescence; inhibition, % at 10 µM; actives 77% (n = 1,600);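 active = mean percent inhibition of duplicate wells above the buffer-only control mean plus 3 SD of those controls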;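 note: 0% = buffer only wells and 100% = XE-991 inhibitor control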
# Active calls of the source: *; i = inactive; nt = no result given; + = active, no number.
SMILES,KCNK9 block,KCNK3 inh,KCNQ1 inh,KCNQ1 act,Kir21 block,hERG protect,KCNQ1 block val,CHO KCNQ1 ctr,KCNQ2 spec,KCNQ1-KCNE1 inh,others
CCCCn1c(N)c(S(=O)(=O)c2ccc(C)cc2)c2nc3ccccc3nc21,i,i,14*,i,0.03,-7.8,88.0*,0.38*,71.0%*,93.0%*,
CCOC(=O)c1cnc(SC)nc1Oc1cccc(NS(=O)(=O)c2ccccc2)c1,i,i,7*,i,1.67,-15.7,56.5*,0.448,93.0%*,49.5%*,
Cc1cc(OCC(=O)Nc2nccs2)c2c(C)cc(=O)oc2c1,i,i,i,i,-0.3,-4.5,nt,nt,nt,nt,
CC(CCc1ccccc1)NC(=O)c1ccc(NC(=O)c2ccccc2)cc1 (configuration not stated),i,i,7*,i,1.3,-8.3,67.0*,0.522,i,66.0%*,
O=C(Nc1cccc(F)c1)c1ccc(-c2ccccc2Cl)o1,i,i,8*,i,-0.3,-14.5,161.0*,0.313*,119.3%*,+,
C=CCNc1sc(C(=O)c2ccccc2)c(N)c1-c1nc2ccccc2s1,i,i,7*,i,0.77,-6.2,57.0*,0.436,73.0%*,83.5%*,
Cc1ccc(O)c(-c2cc(C(F)(F)C(F)F)[nH]n2)c1,i,i,6*,i,1.8,-15.5,93.0*,0.511,104.7%*,129.0%*,KCNQ1 APC inh=+
CC[n+]1c(/C=C2\Sc3ccccc3N2C)ccc2cccc(C)c21,i,i,22*,i,-8.6,-66.6,+,0.05*,i,i,
O=C1c2ccccc2C(=O)c2c(/C=C/N3CCCCC3)ccnc21,nt,i,nt,nt,nt,nt,nt,nt,nt,nt,
Cc1cc(C(F)(F)F)n(-c2nc(C(=O)N/N=C/c3ccc(F)cc3)cs2)n1,i,i,i,i,0.26,-13.7,nt,nt,nt,nt,
Clc1ccc(CN=C(Nc2ccccc2)NC2CCCCC2)cc1,i,i,8*,i,-5.23*,-7.5,47.5*,0.465,i,38.0%*,
N#Cc1ccc(NC(=S)NC(=O)C2CCCCC2)cc1,nt,i,nt,nt,nt,nt,nt,nt,nt,nt,
CCCOC(=O)C(C)n1cnc2scc(-c3ccc(C)cc3)c2c1=O (configuration not stated),i,i,9*,i,-2.99,-3.1,93.0*,0.474,69.7%*,115.5%*,KCNQ1 APC inh=+
CN(CC(=O)NCc1cccs1)CC(=O)Nc1ccc(F)c(F)c1F,i,i,i,i,1.25,-10.8,nt,nt,nt,nt,
O=C(Nc1ccccc1C(=O)Nc1nnc(C(F)(F)F)s1)c1ccccc1Cl,i,i,6*,i,-1.34,-12.9,66.5*,0.449,65.3%*,i,
Cc1cc(C(=O)OCC(=O)NCCCN2CCCC2=O)c2ccccc2n1,i,i,11*,i,0.04,-9.5,0.0,0.507,i,73.0%*,
CCOC(=O)Cc1csc(NC(=O)COc2ccccc2OCC)n1,i,i,i,i,0.93,-1.2,nt,nt,nt,nt,
Cn1c(SCC(=O)N2CCCC2=O)nc2ccccc2c1=O,nt,i,nt,nt,nt,nt,nt,nt,nt,nt,

# Bioassay records as filed in PubChem BioAssay.
